Experimental data reported in ChEMBL document CHEMBL4689842, “EUbOPEN Chemogenomics Library wave 1” (2021).
Values joined by “and” are separate entries in the source; they are usually repeats but may differ in a detail not shown here. Identical values can stand only once.

What was measured:
Type in all cases: toxicity, cell-based
[1] = test system: HEK-293T; test: Multiplex assay against HEK293T; details: human, 1 µM, compound concentration 1 uM;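 as to Population Tubulin-Different-Phenotype (%): share of the cells with healthy nuclei that show this phenotype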
Summary of the method: (§1)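 At seeding, live cells were stained with Hoechst33342, BioTracker Green Microtubule Cytoskeleton Dye, MitoTracker Red and Annexin V Alexa Fluor 680. After compound addition they were imaged on a CQ1 microscope at 37°C and 5% CO2, and CellPathfinder machine-learning gating sorted them into Hoechst high-intensity objects or normal cells, with normal cells further split into healthy, pyknosed or fragmented nuclei and pyknosed cells into mitotic or apoptotic. Tubulin, mitochondrial-mass and membrane-permeability phenotypes are given as per cents of cells with healthy nuclei.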

[2] = test system: U2OS; test: Multiplex assay against U2OS; details: human, 1 µM, compound concentration 1 uM; summary of the method: as §1
[3] = test system: U2OS; test: Incucyte cell viability with U2OS; details: human, 10 µM, compound concentration 10 uM; also: filed as whole numbers so only -1 and 0 and 1 occur
[4] = test system: HEK-293T; test: Incucyte cell viability with HEK293T; details: human, 10 µM, compound concentration 10 uM; also: filed as whole numbers so only -1 and 0 and 1 occur
[5] = test system: Fibroblast; test: Incucyte cell viability with human fibroblast; details: 10 µM, compound concentration 10 uM; also: filed as whole numbers so only -1 and 0 and 1 occur
[6] = test system: Fibroblast; test: Multiplex assay against human fibroblast; details: 1 µM, compound concentration 1 uM; summary of the method: as §1
[7] = 6 h, replicate number 1, timepoint 6 hours
[8] = 12 h, replicate number 1, timepoint 12 hours
[9] = 18 h, replicate number 1, timepoint 18 hours
[10] = 24 h, replicate number 1, timepoint 24 hours

COc1cc(Nc2ccnc3ccc(Br)cc23)cc(OC)c1OC
Population Apoptotic (%) ([1]; 12 h, replicate 1): 21% and 25% | Population Fragmented Nuclei (%) ([1]; 12 h, replicate 1): 24% and 18% | Population Healthy Nuclei (%) ([1]; 12 h, replicate 1): 35% and 54% | Population Hoechst High Intensity Objects (%) ([1]; 12 h, replicate 1): 16% | Population Membrane Permeable-Phenotype (%) ([1]; 12 h, replicate 1): 12% and 4% | Population Mitotic Cells (%) ([1]; 12 h, replicate 1): 78% and 74% | Population Normal (%) ([1]; 12 h, replicate 1): 83% | Population Pyknosed Nuclei (%) ([1]; 12 h, replicate 1): 40% and 27% | Total Cell Count ([1]; 12 h, replicate 1): 627 and 585 | Population Apoptotic (%) ([1]; 12 h, replicate 2): 17% and 8% | Population Fragmented Nuclei (%) ([1]; 12 h, replicate 2): 11% and 4% | Population Healthy Nuclei (%) ([1]; 12 h, replicate 2): 59% and 75% | Population Membrane Permeable-Phenotype (%) ([1]; 12 h, replicate 2): 3% and 0% | Population Mitotic Cells (%) ([1]; 12 h, replicate 2): 82% and 91% | Population Normal (%) ([1]; 12 h, replicate 2): 92% and 97% | Population Pyknosed Nuclei (%) ([1]; 12 h, replicate 2): 29% and 20% | Total Cell Count ([1]; 12 h, replicate 2): 1015 and 1049 | Population Apoptotic (%) ([1]; 24 h, replicate 1): 32% and 19% | Population Fragmented Nuclei (%) ([1]; 24 h, replicate 1): 23% and 12% | Population Healthy Nuclei (%) ([1]; 24 h, replicate 1): 41% and 67% | Population Hoechst High Intensity Objects (%) ([1]; 24 h, replicate 1): 14% and 10% | Population Membrane Permeable-Phenotype (%) ([1]; 24 h, replicate 1): 7% | Population Mitotic Cells (%) ([1]; 24 h, replicate 1): 67% and 80% | Population Normal (%) ([1]; 24 h, replicate 1): 85% and 89% | Population Pyknosed Nuclei (%) ([1]; 24 h, replicate 1): 35% and 20% | Population Tubulin-Different-Phenotype (%) ([1]; 24 h, replicate 1): 30% and 15% | Total Cell Count ([1]; 24 h, replicate 1): 604 and 574 | Population Apoptotic (%) ([1]; 24 h, replicate 2): 14% and 7% | Population Fragmented Nuclei (%) ([1]; 24 h, replicate 2): 11% and 8% | Population Healthy Nuclei (%) ([1]; 24 h, replicate 2): 50% and 79% | Population Hoechst High Intensity Objects (%) ([1]; 24 h, replicate 2): 8% and 3% | Population Membrane Permeable-Phenotype (%) ([1]; 24 h, replicate 2): 2% and 1% | Population Mitochondria Different-Phenotype (%) ([1]; 24 h, replicate 2): 55% | Population Mitotic Cells (%) ([1]; 24 h, replicate 2): 86% and 92% | Population Normal (%) ([1]; 24 h, replicate 2): 91% and 96% | Total Cell Count ([1]; 24 h, replicate 2): 1011 and 1289 | Population Apoptotic (%) ([2]; 12 h, replicate 1): 45% and 33% | Population Fragmented Nuclei (%) ([2]; 12 h, replicate 1): 9% and 8% | Population Healthy Nuclei (%) ([2]; 12 h, replicate 1): 83% and 79% | Population Hoechst High Intensity Objects (%) ([2]; 12 h, replicate 1): 6% and 5% | Population Membrane Permeable-Phenotype (%) ([2]; 12 h, replicate 1): 22% and 14% | Population Mitochondria Different-Phenotype (%) ([2]; 12 h, replicate 1): 28% and 29% | Population Mitotic Cells (%) ([2]; 12 h, replicate 1): 54% and 66% | Population Normal (%) ([2]; 12 h, replicate 1): 93% and 94% | Population Pyknosed Nuclei (%) ([2]; 12 h, replicate 1): 7% and 11% | Population Tubulin-Different-Phenotype (%) ([2]; 12 h, replicate 1): 39% and 14% | Total Cell Count ([2]; 12 h, replicate 1): 135 and 196 | Population Fragmented Nuclei (%) ([2]; 12 h, replicate 2): 12% and 20% | Population Healthy Nuclei (%) ([2]; 12 h, replicate 2): 70% and 71% | Population Hoechst High Intensity Objects (%) ([2]; 12 h, replicate 2): 12% and 19% | Population Membrane Permeable-Phenotype (%) ([2]; 12 h, replicate 2): 25% and 16% | Population Mitochondria Different-Phenotype (%) ([2]; 12 h, replicate 2): 38% and 23% | Population Normal (%) ([2]; 12 h, replicate 2): 87% and 80% | Population Pyknosed Nuclei (%) ([2]; 12 h, replicate 2): 16% | Population Tubulin-Different-Phenotype (%) ([2]; 12 h, replicate 2): 37% and 22% | Total Cell Count ([2]; 12 h, replicate 2): 102 and 150 | Population Apoptotic (%) ([2]; 24 h, replicate 1): 31% and 83% | Population Fragmented Nuclei (%) ([2]; 24 h, replicate 1): 11% and 13% | Population Healthy Nuclei (%) ([2]; 24 h, replicate 1): 71% and 66% | Population Hoechst High Intensity Objects (%) ([2]; 24 h, replicate 1): 6% | Population Membrane Permeable-Phenotype (%) ([2]; 24 h, replicate 1): 18% and 16% | Population Normal (%) ([2]; 24 h, replicate 1): 93% | Population Pyknosed Nuclei (%) ([2]; 24 h, replicate 1): 17% and 20% | Population Tubulin-Different-Phenotype (%) ([2]; 24 h, replicate 1): 21% and 22% | Total Cell Count ([2]; 24 h, replicate 1): 259 and 175 | Population Fragmented Nuclei (%) ([2]; 24 h, replicate 2): 10% and 14% | Population Healthy Nuclei (%) ([2]; 24 h, replicate 2): 58% and 59% | Population Hoechst High Intensity Objects (%) ([2]; 24 h, replicate 2): 16% | Population Membrane Permeable-Phenotype (%) ([2]; 24 h, replicate 2): 22% and 17% | Population Mitochondria Different-Phenotype (%) ([2]; 24 h, replicate 2): 57% and 19% | Population Normal (%) ([2]; 24 h, replicate 2): 83% | Population Pyknosed Nuclei (%) ([2]; 24 h, replicate 2): 31% and 25% | Population Tubulin-Different-Phenotype (%) ([2]; 24 h, replicate 2): 33% and 28% | Total Cell Count ([2]; 24 h, replicate 2): 113 and 193 | Growth Rate ([3]; 0 h, replicate number 1, timepoint 0 hours): 0 | Growth Rate [3, 7]: 0 | Growth Rate [3, 8]: 0 | Growth Rate [3, 9]: 0 | Growth Rate [3, 10]: 0 | Growth Rate [4, 7]: 0 | Growth Rate [4, 8]: 0 | Growth Rate [4, 9]: 0 | Growth Rate [4, 10]: 0 | Growth Rate [5, 7]: 0 | Growth Rate [5, 8]: 0 | Growth Rate [5, 9]: 0 | Growth Rate [5, 10]: 0 | Population Apoptotic (%) ([6]; 12 h, replicate 1): 51% and 75% | Population Fragmented Nuclei (%) ([6]; 12 h, replicate 1): 26% and 28% | Population Healthy Nuclei (%) ([6]; 12 h, replicate 1): 50% and 56% | Population Hoechst High Intensity Objects (%) ([6]; 12 h, replicate 1): 11% | Population Membrane Permeable-Phenotype (%) ([6]; 12 h, replicate 1): 5% and 4% | Population Mitochondria Different-Phenotype (%) ([6]; 12 h, replicate 1): 22% and 8% | Population Mitotic Cells (%) ([6]; 12 h, replicate 1): 48% and 25% | Population Normal (%) ([6]; 12 h, replicate 1): 88% | Population Pyknosed Nuclei (%) ([6]; 12 h, replicate 1): 23% and 15% | Total Cell Count ([6]; 12 h, replicate 1): 152 and 176 | Population Apoptotic (%) ([6]; 12 h, replicate 2): 50% | Population Fragmented Nuclei (%) ([6]; 12 h, replicate 2): 66% and 79% | Population Hoechst High Intensity Objects (%) ([6]; 12 h, replicate 2): 49% and 39% | Population Membrane Permeable-Phenotype (%) ([6]; 12 h, replicate 2): 11% and 0% | Population Mitotic Cells (%) ([6]; 12 h, replicate 2): 50% | Population Normal (%) ([6]; 12 h, replicate 2): 50% and 60% | Population Pyknosed Nuclei (%) ([6]; 12 h, replicate 2): 6% and 11% | Population Tubulin-Different-Phenotype (%) ([6]; 12 h, replicate 2): 11% and 0% | Total Cell Count ([6]; 12 h, replicate 2): 65 and 56 | Population Apoptotic (%) ([6]; 24 h, replicate 1): 76% | Population Fragmented Nuclei (%) ([6]; 24 h, replicate 1): 28% and 23% | Population Healthy Nuclei (%) ([6]; 24 h, replicate 1): 55% and 61% | Population Hoechst High Intensity Objects (%) ([6]; 24 h, replicate 1): 15% | Population Membrane Permeable-Phenotype (%) ([6]; 24 h, replicate 1): 6% and 1% | Population Mitochondria Different-Phenotype (%) ([6]; 24 h, replicate 1): 1% | Population Mitotic Cells (%) ([6]; 24 h, replicate 1): 23% | Population Normal (%) ([6]; 24 h, replicate 1): 84% | Population Pyknosed Nuclei (%) ([6]; 24 h, replicate 1): 15% | Total Cell Count ([6]; 24 h, replicate 1): 189 and 165 | Population Fragmented Nuclei (%) ([6]; 24 h, replicate 2): 65% and 71% | Population Healthy Nuclei (%) ([6]; 24 h, replicate 2): 31% and 15% | Population Hoechst High Intensity Objects (%) ([6]; 24 h, replicate 2): 42% and 34% | Population Membrane Permeable-Phenotype (%) ([6]; 24 h, replicate 2): 9% and 0% | Population Mitochondria Different-Phenotype (%) ([6]; 24 h, replicate 2): 18% and 40% | Population Normal (%) ([6]; 24 h, replicate 2): 57% and 65% | Population Tubulin-Different-Phenotype (%) ([6]; 24 h, replicate 2): 0% and 20% | Total Cell Count ([6]; 24 h, replicate 2): 61 and 49
